Data taken from ChEMBL document CHEMBL3779808, “Design, synthesis and biological evaluation of 5-amino-4-(1H-benzoimidazol-2-yl)-phenyl-1,2-dihydro-pyrrol-3-ones as inhibitors of protein kinase FGFR1” (Bioorg Med Chem, 2016).
Blank lines part the entries; values can stand above or below the compound they belong to.

What was measured:
[1] = biological target: T1, Fibroblast growth factor receptor 1 (Homo sapiens, UniProt P11362); assay: Inhibition of N-terminal GST-tagged recombinant human FGFR1 (456 to 765 residues) expressed in baculovirus infected insect Sf21 cells after 25 mins using KKKSPGEYVNIEFG peptide substrate by scintillation counting analysis
Target sequence in this assay (P11362 whole entry, the tested form may be a part): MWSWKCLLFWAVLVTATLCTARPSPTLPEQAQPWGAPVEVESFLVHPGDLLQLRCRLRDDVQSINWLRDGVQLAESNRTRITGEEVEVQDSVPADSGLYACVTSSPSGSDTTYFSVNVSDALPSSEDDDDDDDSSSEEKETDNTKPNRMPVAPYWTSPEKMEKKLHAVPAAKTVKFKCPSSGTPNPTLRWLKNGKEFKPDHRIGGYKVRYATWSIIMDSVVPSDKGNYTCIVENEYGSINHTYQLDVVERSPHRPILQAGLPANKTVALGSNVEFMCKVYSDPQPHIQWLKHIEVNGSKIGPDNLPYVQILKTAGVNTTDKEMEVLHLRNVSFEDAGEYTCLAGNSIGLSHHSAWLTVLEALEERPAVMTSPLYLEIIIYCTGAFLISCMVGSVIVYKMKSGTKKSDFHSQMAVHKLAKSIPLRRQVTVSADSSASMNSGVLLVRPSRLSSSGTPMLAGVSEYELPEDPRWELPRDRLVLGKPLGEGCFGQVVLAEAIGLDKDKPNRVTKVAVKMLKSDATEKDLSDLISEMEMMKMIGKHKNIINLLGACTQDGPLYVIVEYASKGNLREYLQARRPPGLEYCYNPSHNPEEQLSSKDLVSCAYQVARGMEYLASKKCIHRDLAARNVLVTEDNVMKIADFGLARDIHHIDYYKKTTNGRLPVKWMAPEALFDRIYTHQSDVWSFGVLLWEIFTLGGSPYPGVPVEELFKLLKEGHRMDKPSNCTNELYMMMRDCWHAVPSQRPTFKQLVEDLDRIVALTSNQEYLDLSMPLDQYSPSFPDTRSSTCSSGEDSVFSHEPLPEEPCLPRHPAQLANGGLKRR

[2] = Cytotoxicity against human KG1 cells assessed as cell viability after 72 hrs by MTT assay; conditions: KG-1, 72 h
[3] = tested on: HEK293; assay: Cytotoxicity against HEK293 cells assessed as cell viability after 72 hrs by MTT assay; conditions: Homo sapiens, HEK293, 72 h
[4] = biological target: T1, Fibroblast growth factor receptor 1; assay: Inhibition of N-terminal GST-tagged recombinant human FGFR1 (456 to 765 residues) expressed in baculovirus infected insect Sf21 cells assessed as residual activity at 10 uM
Method in brief: (§1)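 This is a seven-kinase selectivity panel run according to the enzyme supplier's (Millipore) protocols. The reaction mixture contained 100 µM ATP. Activity is reported as residual activity.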
Target sequence in this assay (P11362 22-822 limits assumed): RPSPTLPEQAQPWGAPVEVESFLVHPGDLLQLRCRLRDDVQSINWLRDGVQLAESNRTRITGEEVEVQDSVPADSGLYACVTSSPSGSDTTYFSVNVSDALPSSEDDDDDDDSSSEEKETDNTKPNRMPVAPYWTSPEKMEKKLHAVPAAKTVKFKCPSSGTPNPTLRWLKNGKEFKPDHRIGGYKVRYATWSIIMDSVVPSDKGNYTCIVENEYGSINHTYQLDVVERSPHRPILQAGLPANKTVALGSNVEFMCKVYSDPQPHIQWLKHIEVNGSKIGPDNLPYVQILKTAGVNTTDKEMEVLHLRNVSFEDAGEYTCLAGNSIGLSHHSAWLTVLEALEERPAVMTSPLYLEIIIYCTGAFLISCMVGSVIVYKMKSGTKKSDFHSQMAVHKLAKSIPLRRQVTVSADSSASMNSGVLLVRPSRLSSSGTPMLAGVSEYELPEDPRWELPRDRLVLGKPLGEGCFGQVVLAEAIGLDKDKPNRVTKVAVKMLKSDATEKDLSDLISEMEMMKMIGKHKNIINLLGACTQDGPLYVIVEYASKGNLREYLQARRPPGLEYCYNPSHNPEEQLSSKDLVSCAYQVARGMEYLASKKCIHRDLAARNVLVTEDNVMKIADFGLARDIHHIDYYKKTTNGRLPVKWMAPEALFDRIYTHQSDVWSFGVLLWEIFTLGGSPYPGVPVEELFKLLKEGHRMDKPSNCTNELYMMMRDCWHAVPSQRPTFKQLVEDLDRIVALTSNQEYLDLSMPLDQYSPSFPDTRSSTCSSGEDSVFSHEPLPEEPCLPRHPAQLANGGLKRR

[5] = biological target: Angiopoietin-1 receptor (Homo sapiens) (UniProt Q02763); assay: Inhibition of N-terminal His6-tagged recombinant human Tie2 residues 771-end expressed in baculovirus infected insect Sf21 cells assessed as residual activity at 10 uM; method in brief: as §1
[6] = biological target: Hepatocyte growth factor receptor (Homo sapiens) (UniProt P08581); assay: Inhibition of N-terminal His6-tagged recombinant human c-Met residues 974-end expressed in baculovirus infected insect Sf21 cells assessed as residual activity at 10 uM; method in brief: as §1
[7] = biological target: T2, Aurora kinase A (Homo sapiens) (UniProt O14965); assay: Inhibition of N-terminal His6-tagged recombinant full length human Aurora A expressed in Sf21 cells assessed as residual activity at 10 uM; method in brief: as §1
T2 sequence (whole entry): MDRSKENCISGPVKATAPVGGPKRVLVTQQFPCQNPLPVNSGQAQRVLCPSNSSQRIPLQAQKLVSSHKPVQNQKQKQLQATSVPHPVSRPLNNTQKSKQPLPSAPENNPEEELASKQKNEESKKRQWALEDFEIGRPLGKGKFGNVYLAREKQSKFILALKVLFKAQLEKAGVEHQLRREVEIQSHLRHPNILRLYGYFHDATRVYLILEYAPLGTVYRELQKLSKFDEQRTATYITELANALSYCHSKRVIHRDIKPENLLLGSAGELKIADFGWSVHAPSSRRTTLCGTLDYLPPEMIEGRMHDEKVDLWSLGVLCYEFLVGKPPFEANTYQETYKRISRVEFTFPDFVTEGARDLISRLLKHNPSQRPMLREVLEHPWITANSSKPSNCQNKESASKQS

[8] = biological target: Mitogen-activated protein kinase 10 (Homo sapiens) (UniProt P53779); assay: Inhibition of N-terminal His6 tagged recombinant full length human JNK3 expressed in Sf21 cells assessed as residual activity at 10 uM; method in brief: as §1
[9] = biological target: Casein kinase 2 (Homo sapiens) (UniProt P67870+P68400+P19784+Q8NEV1); assay: Inhibition of recombinant full length human Casein Kinase 2 expressed in insect Sf21 cells assessed as residual activity at 10 uM; method in brief: as §1
[10] = biological target: T3, Mitogen-activated protein kinase kinase kinase 5 (Homo sapiens) (UniProt Q99683); assay: Inhibition of N-terminal GST/C-terminal His6-tagged recombinant human ASK1 (649 to 946 amino acids) expressed in Escherichia coli assessed as residual activity at 10 uM; method in brief: as §1
T3 sequence (whole entry): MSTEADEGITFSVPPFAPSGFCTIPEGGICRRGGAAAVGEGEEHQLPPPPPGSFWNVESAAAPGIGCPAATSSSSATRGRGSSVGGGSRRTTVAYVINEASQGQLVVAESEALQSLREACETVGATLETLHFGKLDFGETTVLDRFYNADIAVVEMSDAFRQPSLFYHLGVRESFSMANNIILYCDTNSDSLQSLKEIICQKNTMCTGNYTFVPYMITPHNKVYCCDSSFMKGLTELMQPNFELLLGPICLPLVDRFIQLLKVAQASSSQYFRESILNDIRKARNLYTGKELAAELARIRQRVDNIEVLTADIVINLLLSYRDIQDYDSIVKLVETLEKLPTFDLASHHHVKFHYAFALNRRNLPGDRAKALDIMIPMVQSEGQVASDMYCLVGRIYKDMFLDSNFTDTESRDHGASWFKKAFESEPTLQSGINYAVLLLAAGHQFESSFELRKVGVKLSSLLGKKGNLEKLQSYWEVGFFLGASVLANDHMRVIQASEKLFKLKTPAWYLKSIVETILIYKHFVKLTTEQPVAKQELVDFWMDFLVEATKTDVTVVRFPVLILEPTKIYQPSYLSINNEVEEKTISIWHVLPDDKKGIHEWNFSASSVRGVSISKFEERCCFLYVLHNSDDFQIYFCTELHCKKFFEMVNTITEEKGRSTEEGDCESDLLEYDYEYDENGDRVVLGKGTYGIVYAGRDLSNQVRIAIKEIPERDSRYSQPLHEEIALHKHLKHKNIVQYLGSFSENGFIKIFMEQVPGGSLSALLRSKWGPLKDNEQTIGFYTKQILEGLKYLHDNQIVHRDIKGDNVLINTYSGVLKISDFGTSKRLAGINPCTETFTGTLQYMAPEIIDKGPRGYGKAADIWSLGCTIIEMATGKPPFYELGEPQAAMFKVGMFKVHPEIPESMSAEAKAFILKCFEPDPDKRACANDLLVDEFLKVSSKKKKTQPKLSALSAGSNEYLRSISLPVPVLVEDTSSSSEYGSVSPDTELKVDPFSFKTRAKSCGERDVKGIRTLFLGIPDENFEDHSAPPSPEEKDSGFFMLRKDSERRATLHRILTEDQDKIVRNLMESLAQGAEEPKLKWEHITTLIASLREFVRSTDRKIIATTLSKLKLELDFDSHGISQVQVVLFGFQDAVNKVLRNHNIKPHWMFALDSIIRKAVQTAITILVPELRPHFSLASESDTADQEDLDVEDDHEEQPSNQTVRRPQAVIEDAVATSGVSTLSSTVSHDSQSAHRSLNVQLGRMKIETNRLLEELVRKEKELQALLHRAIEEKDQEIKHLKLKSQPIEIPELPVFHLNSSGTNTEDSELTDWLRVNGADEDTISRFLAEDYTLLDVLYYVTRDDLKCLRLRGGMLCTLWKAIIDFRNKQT

Angiopoietin-1 receptor (Homo sapiens), sequence (Q02763 whole entry, the tested form may be a part): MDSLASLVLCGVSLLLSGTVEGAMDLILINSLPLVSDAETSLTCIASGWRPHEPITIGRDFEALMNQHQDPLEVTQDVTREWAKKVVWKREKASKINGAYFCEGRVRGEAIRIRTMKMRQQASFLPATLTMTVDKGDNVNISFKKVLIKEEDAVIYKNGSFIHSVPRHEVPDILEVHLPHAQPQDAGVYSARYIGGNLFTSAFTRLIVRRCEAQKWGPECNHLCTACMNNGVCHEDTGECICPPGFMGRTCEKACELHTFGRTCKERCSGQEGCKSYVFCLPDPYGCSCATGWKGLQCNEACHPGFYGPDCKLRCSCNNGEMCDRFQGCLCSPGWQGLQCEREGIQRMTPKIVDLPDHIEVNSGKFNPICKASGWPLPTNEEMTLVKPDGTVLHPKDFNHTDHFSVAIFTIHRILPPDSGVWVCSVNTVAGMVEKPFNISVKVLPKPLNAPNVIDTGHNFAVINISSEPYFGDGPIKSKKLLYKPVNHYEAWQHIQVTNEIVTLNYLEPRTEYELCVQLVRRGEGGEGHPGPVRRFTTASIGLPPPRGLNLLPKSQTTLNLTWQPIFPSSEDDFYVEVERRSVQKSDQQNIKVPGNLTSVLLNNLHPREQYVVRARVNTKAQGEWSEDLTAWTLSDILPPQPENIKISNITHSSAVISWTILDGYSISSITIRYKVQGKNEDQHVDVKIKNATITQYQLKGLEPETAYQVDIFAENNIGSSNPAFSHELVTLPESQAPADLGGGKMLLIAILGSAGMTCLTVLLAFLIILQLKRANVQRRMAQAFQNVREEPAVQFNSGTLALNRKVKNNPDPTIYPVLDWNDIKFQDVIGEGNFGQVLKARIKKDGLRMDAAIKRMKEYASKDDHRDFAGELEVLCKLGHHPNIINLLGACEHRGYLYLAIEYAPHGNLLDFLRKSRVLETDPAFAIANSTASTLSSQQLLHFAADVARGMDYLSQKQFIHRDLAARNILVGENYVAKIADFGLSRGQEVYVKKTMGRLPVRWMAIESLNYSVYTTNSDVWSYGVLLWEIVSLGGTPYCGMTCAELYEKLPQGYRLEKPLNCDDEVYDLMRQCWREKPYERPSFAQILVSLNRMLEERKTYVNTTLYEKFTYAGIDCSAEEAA
Hepatocyte growth factor receptor (Homo sapiens), sequence (P08581 whole entry, the tested form may be a part): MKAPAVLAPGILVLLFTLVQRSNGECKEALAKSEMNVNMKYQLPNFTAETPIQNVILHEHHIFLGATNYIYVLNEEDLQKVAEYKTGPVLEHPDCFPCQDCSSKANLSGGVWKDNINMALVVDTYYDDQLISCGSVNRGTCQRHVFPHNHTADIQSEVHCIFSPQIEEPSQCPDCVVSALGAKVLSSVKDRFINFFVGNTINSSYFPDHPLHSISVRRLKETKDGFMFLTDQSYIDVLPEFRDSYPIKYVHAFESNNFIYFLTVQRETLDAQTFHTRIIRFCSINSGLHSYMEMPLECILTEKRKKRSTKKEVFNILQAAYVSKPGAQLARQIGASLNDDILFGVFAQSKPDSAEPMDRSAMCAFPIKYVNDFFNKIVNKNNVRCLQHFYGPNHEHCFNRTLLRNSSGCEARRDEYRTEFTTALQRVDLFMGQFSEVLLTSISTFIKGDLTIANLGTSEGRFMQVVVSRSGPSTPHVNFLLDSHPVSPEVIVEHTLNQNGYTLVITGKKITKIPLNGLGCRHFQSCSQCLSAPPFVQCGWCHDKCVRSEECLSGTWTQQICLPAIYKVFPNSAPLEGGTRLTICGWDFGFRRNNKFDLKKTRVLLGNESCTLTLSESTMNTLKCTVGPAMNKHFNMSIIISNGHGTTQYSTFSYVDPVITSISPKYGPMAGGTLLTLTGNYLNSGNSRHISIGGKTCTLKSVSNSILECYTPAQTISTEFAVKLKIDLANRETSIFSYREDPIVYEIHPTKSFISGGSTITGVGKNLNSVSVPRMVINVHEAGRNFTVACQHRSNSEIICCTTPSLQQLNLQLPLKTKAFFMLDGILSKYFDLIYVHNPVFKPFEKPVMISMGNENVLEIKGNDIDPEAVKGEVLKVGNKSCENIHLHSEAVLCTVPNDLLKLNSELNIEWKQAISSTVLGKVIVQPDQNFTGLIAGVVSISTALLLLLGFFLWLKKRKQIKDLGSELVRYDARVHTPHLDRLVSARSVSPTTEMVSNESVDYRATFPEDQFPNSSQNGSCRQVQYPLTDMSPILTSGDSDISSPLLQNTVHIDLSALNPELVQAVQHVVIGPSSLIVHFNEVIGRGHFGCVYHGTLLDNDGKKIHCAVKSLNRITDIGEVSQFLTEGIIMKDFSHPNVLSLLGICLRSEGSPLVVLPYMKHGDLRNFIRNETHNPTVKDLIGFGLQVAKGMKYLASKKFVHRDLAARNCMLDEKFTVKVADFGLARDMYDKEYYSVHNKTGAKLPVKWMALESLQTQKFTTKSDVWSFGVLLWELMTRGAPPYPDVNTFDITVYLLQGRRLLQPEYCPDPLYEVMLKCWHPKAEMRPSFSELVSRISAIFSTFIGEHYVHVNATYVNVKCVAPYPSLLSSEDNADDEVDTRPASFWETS
Mitogen-activated protein kinase 10 (Homo sapiens), sequence (P53779 whole entry): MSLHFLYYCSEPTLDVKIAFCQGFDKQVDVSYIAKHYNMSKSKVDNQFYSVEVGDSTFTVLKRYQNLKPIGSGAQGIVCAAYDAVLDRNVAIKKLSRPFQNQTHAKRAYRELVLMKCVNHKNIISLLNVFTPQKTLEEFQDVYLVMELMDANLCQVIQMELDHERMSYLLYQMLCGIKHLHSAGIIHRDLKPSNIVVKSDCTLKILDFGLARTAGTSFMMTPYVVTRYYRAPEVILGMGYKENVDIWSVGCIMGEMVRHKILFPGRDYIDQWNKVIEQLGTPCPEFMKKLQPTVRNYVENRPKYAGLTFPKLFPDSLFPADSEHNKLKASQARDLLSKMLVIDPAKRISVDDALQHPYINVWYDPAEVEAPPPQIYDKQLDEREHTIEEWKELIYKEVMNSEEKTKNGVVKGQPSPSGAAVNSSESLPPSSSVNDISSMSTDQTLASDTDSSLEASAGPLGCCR

- IC50 [1]: > 30 µM
Compound: NC1=C(c2nc3ccccc3[nH]2)C(=O)CN1c1ccccc1F

- IC50 [1]: > 30 µM
Compound: Cc1cccc(N2CC(=O)C(c3nc4ccccc4[nH]3)=C2N)c1

- IC50 [1]: 0.32 µM
- Activity [4]: 2.1%
- Activity [5]: 84.7%
- Activity [6]: 128%
- Activity [7]: 85.8%
- Activity [8]: 118%
- Activity [9]: 81.4%
- Activity [10]: 95.7%
Compound: NC1=C(c2nc3ccccc3[nH]2)C(=O)CN1c1cccc(O)c1
- IC50 [2]: 9.3 µM
- IC50 [3]: > 50 µM

- IC50 [1]: 0.63 µM
- Activity [4]: 5%
- Activity [5]: 92.7%
- Activity [6]: 92.5%
- Activity [7]: 75.8%
- Activity [8]: 101%
- Activity [9]: 77.3%
- Activity [10]: 91.6%
Compound: Cc1ccc2nc(C3=C(N)N(c4cccc(O)c4)CC3=O)[nH]c2c1
- IC50 [2]: 5.6 µM
- IC50 [3]: > 50 µM

- IC50 [1]: 27 µM
Compound: NC1=C(c2nc3ccccc3[nH]2)C(=O)CN1c1ccc(F)cc1

- IC50 [1]: > 30 µM
Compound: NC1=C(c2nc3ccccc3[nH]2)C(=O)CN1c1ccccc1Cl

- IC50 [1]: > 30 µM
Compound: NC1=C(c2nc3ccccc3[nH]2)C(=O)CN1c1ccccc1

Compound: COc1ccc(Cl)cc1N1CC(=O)C(c2nc3ccccc3[nH]2)=C1N
- IC50 [2]: > 50 µM
- IC50 [3]: > 50 µM

- IC50 [1]: > 30 µM
Compound: Cc1ccc(N2CC(=O)C(c3nc4ccccc4[nH]3)=C2N)cc1

- IC50 [1]: > 30 µM
Compound: CCOc1ccccc1N1CC(=O)C(c2nc3ccccc3[nH]2)=C1N

- IC50 [1]: > 30 µM
Compound: COc1ccc(N2CC(=O)C(c3nc4ccccc4[nH]3)=C2N)c(OC)c1
